The source of these data is ChEMBL document CHEMBL5329188, “Design, synthesis, and biological evaluation of 3,3'-diindolylmethane N-linked glycoconjugate as a leishmanial topoisomerase IB inhibitor with reduced cytotoxicity” (RSC Med Chem, 2023).

Active and inactive are the calls of the source. No cut-off for these calls is given here.

The test system of data set [1] is Leishmania donovani. Kind of data set: Inhibition of recombinant Leishmania donovani DNA topoisomerase IB mediated relaxation activity expressed in Escherichia coli BL21 (DE3) cells using supercoiled pHOT1 DNA as substrate at 500 uM incubated for 25 mins by EtBr staining based agarose gel electrophoresis analysis relative to control. In short, it runs like this: (§1)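 His-tagged LdTopILS expressed from pET16b plasmids in E. coli BL21(DE3) (0.5 mM IPTG, 22 °C, 12 h) and Ni-NTA purified. Enzyme mixed with supercoiled pHOT1 at 3:1 molar ratio in 25 mM Tris-Cl pH 7.5, 5% glycerol, 50 mM KCl, 0.5 mM DTT, 10 mM MgCl2, 30 μg ml^-1 BSA for 25 min at 37 °C. Controls: CPT 60 μM and DMSO 4% v/v. Products run on 1% agarose, EtBr stained, relaxed vs supercoiled quantified.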

The subject of data set [2] is Leishmania donovani. Description: Antileishmanial activity against Leishmania donovani MHOM/IN/80/Dd8 promastigotes assessed as reduction in promastigotes viability incubated for 24 hrs by resazurin-based alamar blue dye assay. Conditions: MHOM/IN/80/Dd8, 24 h. The class given is functional, organism-based. In short, it runs like this:
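L. donovani DD8 promastigotes, exponential phase, in M199 with 10% heat-inactivated FBS at 24 ± 1 °C, 5×10^6 cells per well. Exposed 24 h to 100, 50, 25, 12.5 and 6.25 μM (1 mM DMSO stocks). Viability read with resazurin (Alamar Blue, 20 μg ml^-1 final), excitation 550 nm and emission 590 nm. Amphotericin B standard. IC50 from curve fit; mean ± SD of three independent experiments.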
On the technique in general: The colour change of resazurin is a common sign of viable cells or microbes.

Data set [3] relates to Leishmania donovani. Description: Inhibition of recombinant Leishmania donovani DNA topoisomerase IB mediated relaxation activity expressed in Escherichia coli BL21 (DE3) cells using supercoiled pHOT1 DNA as substrate at 500 uM incubated for 25 mins by EtBr staining based agarose gel electrophoresis analysis. In short, it runs like this: as §1
The subject of data set [4] is J774.A1. Description: Cytotoxicity against mouse J774.A1 cells assessed as reduction in viability at 50 uM incubated for 20 hrs by MTT assay. The class given is toxicity, cell-based. Conditions: j774.a1, 20 h. The essentials: (§2)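 J774A.1 murine macrophages in DMEM, 2×10^4 cells per well, adhered overnight. Treated in triplicate at 100, 50, 30, 20 and 10 μM with 0.1% final DMSO (DMSO negative control, amphotericin B positive control) for 20 h. MTT (2.5 mg ml^-1 in PBS) added for 4 h at 37 °C, formazan dissolved in DMSO, OD 570 nm. CC50 from curve fit; mean ± SD of three independent experiments.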
A general note: Tetrazolium dyes change colour on reduction, which living cells bring about.

Data set [5] deals with J774.A1. Description: Cytotoxicity against mouse J774.A1 cells assessed as reduction in viability at 30 uM incubated for 20 hrs by MTT assay. The class given is toxicity, cell-based. Conditions: j774.a1, 20 h. The essentials:
as §2

The subject of data set [6] is J774.A1. Kind of data set: Cytotoxicity against mouse J774.A1 cells assessed as reduction in viability at 20 uM incubated for 20 hrs by MTT assay. The class given is toxicity, cell-based. The conditions noted are these: j774.a1, 20 h. In short, it runs like this: as §2
In data set [7] the test system is J774.A1. Description: Cytotoxicity against mouse J774.A1 cells assessed as reduction in viability at 10 uM incubated for 20 hrs by MTT assay. The class given is toxicity, cell-based. The conditions noted are these: j774.a1, 20 h. In short, it runs like this: as §2
A short description of data set [8]: Cytotoxicity against mouse J774.A1 cells assessed as reduction in viability incubated for 20 hrs by MTT assay. The class given is toxicity, cell-based. The essentials: as §2
For data set [9], the system named is Leishmania donovani. Description: Inhibition of recombinant Leishmania donovani DNA topoisomerase IB mediated relaxation activity expressed in Escherichia coli BL21 (DE3) cells using supercoiled pHOT1 DNA as substrate at 400 uM incubated for 25 mins by EtBr staining based agarose gel electrophoresis analysis relative to control. The essentials: as §1
The subject of data set [10] is Leishmania donovani. Description: Inhibition of recombinant Leishmania donovani DNA topoisomerase IB mediated relaxation activity expressed in Escherichia coli BL21 (DE3) cells using supercoiled pHOT1 DNA as substrate at 60 uM incubated for 25 mins by EtBr staining based agarose gel electrophoresis analysis. The essentials: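 LdTopILS was co-expressed from pET16bLdTOP1L and pET16bLdTOP1S in E. coli BL21(DE3), induced with 0.5 mM IPTG at OD600 0.6 for 12 h at 22 °C, and Ni-NTA purified. Enzyme and supercoiled pHOT1 (3:1 molar) ran 25 min at 37 °C in 25 mM Tris-Cl pH 7.5, 5% glycerol, 50 mM KCl, 0.5 mM DTT, 10 mM MgCl2, 30 µg/ml BSA. DMSO 4% v/v was the solvent control. Relaxed versus supercoiled bands were quantified on 1% agarose with EtBr.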

In the case of `CC(=O)OC[C@H]1O[C@@H](n2ccc3cc(Br)ccc32)[C@H](OC(C)=O)[C@@H](OC(C)=O)[C@@H]1OC(C)=O`, the inhibition with Leishmania donovani [1] was more than 90%.

As to `Cc1ccc(C(c2c[nH]c3ccccc23)c2c[nH]c3ccccc23)cc1`, the IC50 in the data set with Leishmania donovani [2] came to 54.3 µM.

On to `Brc1ccc(C(c2c[nH]c3ccccc23)c2c[nH]c3ccccc23)cc1`, for which, in the data set on Leishmania donovani [2], the IC50 worked out at 47 µM. Besides, in the data set on Leishmania donovani [3], the inhibition result was “inactive”.

As for `Fc1ccc(C(c2c[nH]c3ccccc23)c2c[nH]c3ccccc23)cc1`, the IC50 with Leishmania donovani [2] worked out at 36.2 µM. Besides, the Activity with J774.A1 [4] came out at 15.89%; in the data set with J774.A1 [5], 19.81%; with J774.A1 [6], 20.05%; with J774.A1 [7], 26.23%. In addition, the CC50 at 20 h in [8] is 5.71 µM. Further, in the data set on Leishmania donovani [3], the inhibition entry is “inactive”.

As for `Brc1ccc(C(c2c[nH]c3ccc(Br)cc23)c2c[nH]c3ccc(Br)cc23)cc1`, in the data set with Leishmania donovani [2], the IC50 was more than 100 µM.

In the case of `Clc1ccc2c(C(c3ccc(Br)cc3)c3c[nH]c4cc(Cl)ccc34)c[nH]c2c1`, the IC50 in the data set on Leishmania donovani [2] was determined as 74.3 µM.

In the case of `COc1ccc(C(c2c[nH]c3ccc(Br)cc23)c2c[nH]c3ccc(Br)cc23)cc1`, the IC50 in the data set on Leishmania donovani [2] was more than 100 µM.

For the molecule `O=[N+]([O-])c1ccc(C(c2c[nH]c3ccc(Br)cc23)c2c[nH]c3ccc(Br)cc23)cc1`, the concentration for half-maximal inhibition (IC50) in the data set with Leishmania donovani [2] was determined as 48.5 µM.

As to `COc1ccc(C(c2c[nH]c3ccccc23)c2c[nH]c3ccccc23)cc1`, the IC50 in the data set on Leishmania donovani [2] was found to be 54.9 µM.

As to `OC[C@H]1O[C@@H](n2cc(C(c3ccc(F)cc3)c3cn([C@@H]4O[C@H](CO)[C@@H](O)[C@@H](O)[C@H]4O)c4ccc(Br)cc34)c3cc(Br)ccc32)[C@H](O)[C@H](O)[C@@H]1O` (some centres undefined), the IC50 with Leishmania donovani [2] is 27.9 µM. Moreover, the Activity is recorded as 69.77% in the data set on J774.A1 [4], 70.11% with J774.A1 [5], 81.05% in the data set with J774.A1 [6] and 96.25% in the data set on J774.A1 [7]. The CC50 at 20 h in [8] was determined as 89.2 µM. Moreover, the inhibition in the data set on Leishmania donovani [1] and in the data set with Leishmania donovani [9] was 100% each time.

For the molecule `O=[N+]([O-])c1ccc(C(c2c[nH]c3ccccc23)c2c[nH]c3ccccc23)cc1`, in the data set with Leishmania donovani [2], the IC50 was more than 100 µM.

Take `CSc1ccc(C(c2c[nH]c3ccc(Br)cc23)c2c[nH]c3ccc(Br)cc23)cc1`: the IC50 with Leishmania donovani [2] was more than 100 µM.

`Clc1ccc(C(c2c[nH]c3ccc(Br)cc23)c2c[nH]c3ccc(Br)cc23)cc1`: the IC50 with Leishmania donovani [2] was determined as 41.8 µM. Besides, the inhibition result with Leishmania donovani [3] is “inactive”.

Consider `OC[C@H]1O[C@@H](n2ccc3cc(Br)ccc32)[C@H](O)[C@@H](O)[C@@H]1O`, for which the inhibition in the data set on Leishmania donovani [1] was more than 90%.

On to `Cc1ccc(C(c2c[nH]c3ccc(Br)cc23)c2c[nH]c3ccc(Br)cc23)cc1`, for which the IC50 in the data set with Leishmania donovani [2] is 59.2 µM.

With `CSc1ccc(C(c2c[nH]c3ccccc23)c2c[nH]c3ccccc23)cc1`, the IC50 in the data set on Leishmania donovani [2] is more than 100 µM.

Consider `Clc1ccc(C(c2c[nH]c3cc(Cl)ccc23)c2c[nH]c3cc(Cl)ccc23)cc1`, for which the IC50 with Leishmania donovani [2] was 53.2 µM.

Take `CC(=O)OC[C@H]1O[C@@H](n2cc(C(c3ccc(F)cc3)c3cn([C@@H]4O[C@H](COC(C)=O)[C@@H](OC(C)=O)[C@H](OC(C)=O)[C@H]4OC(C)=O)c4ccc(Br)cc34)c3cc(Br)ccc32)[C@H](OC(C)=O)[C@@H](OC(C)=O)[C@@H]1OC(C)=O`: in the data set on Leishmania donovani [2], the IC50 stood at 29.1 µM. The inhibition with Leishmania donovani [1] and in the data set on Leishmania donovani [9] was 100% each time.

In the case of `Fc1ccc(C(c2c[nH]c3ccc(Br)cc23)c2c[nH]c3ccc(Br)cc23)cc1`, the IC50 in the data set with Leishmania donovani [2] was 34.8 µM. The Activity is recorded as 21.73% with J774.A1 [4], 30.34% in the data set with J774.A1 [5], 34.28% in the data set on J774.A1 [6] and 39.59% in the data set on J774.A1 [7]. The CC50 at 20 h in data set [8] was found to be 4.45 µM. In addition, the inhibition entry in the data set with Leishmania donovani [3] was “inactive”.

Consider `O=[N+]([O-])c1ccc(C(c2c[nH]c3cc(Cl)ccc23)c2c[nH]c3cc(Cl)ccc23)cc1`, for which the IC50 with Leishmania donovani [2] worked out at 48.4 µM.

In the case of `Clc1ccc(C(c2c[nH]c3ccccc23)c2c[nH]c3ccccc23)cc1`, in the data set with Leishmania donovani [2], the IC50 came out at 57.1 µM.

With `CC[C@@]1(O)C(=O)OCc2c1cc1n(c2=O)Cc2cc3ccccc3nc2-1`, in the data set with Leishmania donovani [10], the inhibition result is “Active”.

Turning to `C[C@@H]1[C@H](O)[C@@H](C)/C=C/C=C/C=C/C=C/C=C/C=C/C=C/[C@H](O[C@@H]2O[C@H](C)[C@@H](O)[C@H](N)[C@@H]2O)C[C@@H]2O[C@](O)(C[C@@H](O)C[C@@H](O)[C@H](O)CC[C@@H](O)C[C@@H](O)CC(=O)O[C@H]1C)C[C@H](O)[C@H]2C(=O)O` [AMPHOTERICIN B], the IC50 with Leishmania donovani [2] was 0.4 µM.

`Fc1ccc2[nH]cc(C(c3ccc(Cl)cc3)c3c[nH]c4ccc(F)cc34)c2c1`: in the data set on Leishmania donovani [2], the 50% inhibitory concentration (IC50) amounted to 31.4 µM. Moreover, the Activity in the data set with J774.A1 [4] is 26.14%; in the data set with J774.A1 [5], 32.04%; with J774.A1 [6], 33.53%; with J774.A1 [7], 40.15%. Besides, the CC50 at 20 h in data set [8] turned out to be 4.51 µM. Also, the inhibition entry in the data set on Leishmania donovani [3] is “inactive”.

Regarding `Fc1ccc(C(c2c[nH]c3cc(Cl)ccc23)c2c[nH]c3cc(Cl)ccc23)cc1`, the IC50 in the data set with Leishmania donovani [2] was more than 100 µM.

What is called inhibition is the change of the read-out against control, counted positive when it falls. What is called IC50 is the concentration that gives 50% inhibition. Broadly, the CC50 is the concentration giving 50% cytotoxicity.
